A short description of data set [1]: Solubility of the compound. Format: physicochemical. In short, it runs like this: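 Solubility measured by nephelometry.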
The nature of data set [2]: Lipophilicity, log D at pH 7.4. Format: physicochemical. The note with it: buffer.
The next data set deals with T1, Cytochrome P450 1A2 (Homo sapiens, UniProt P05177).
T1 sequence (P05177 whole entry): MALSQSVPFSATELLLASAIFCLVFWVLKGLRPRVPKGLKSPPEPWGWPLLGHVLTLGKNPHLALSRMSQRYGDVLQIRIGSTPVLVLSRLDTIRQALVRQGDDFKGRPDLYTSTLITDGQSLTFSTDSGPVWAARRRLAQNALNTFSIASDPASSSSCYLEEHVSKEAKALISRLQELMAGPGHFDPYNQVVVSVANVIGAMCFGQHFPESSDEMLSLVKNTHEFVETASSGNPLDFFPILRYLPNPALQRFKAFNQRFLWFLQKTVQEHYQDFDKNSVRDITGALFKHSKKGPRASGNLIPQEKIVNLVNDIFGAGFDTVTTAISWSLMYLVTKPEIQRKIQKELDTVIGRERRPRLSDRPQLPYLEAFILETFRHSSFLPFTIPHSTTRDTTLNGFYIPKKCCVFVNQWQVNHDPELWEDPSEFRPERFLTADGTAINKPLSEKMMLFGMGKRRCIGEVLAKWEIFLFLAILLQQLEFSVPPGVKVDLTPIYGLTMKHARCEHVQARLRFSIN
Put plainly: Inhibition of human recombinant CYP1A2. Format: ADME. In short, it runs like this:
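Human recombinant CYP1A2 with 3-cyano-7-ethoxycoumarin as probe substrate. Fluorescence read at Ex 410 nm / Em 460 nm. IC50 determined.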

The test system of another data set is Caco-2. Put plainly: Permeability across human Caco-2 cells assessed as compound transport per hr. Format: ADME, cell-based.
Data set [3] deals with Cytochrome P450 1A2 (Homo sapiens) (UniProt P05177). Description: Inhibition of human recombinant CYP1A2 by kinetic assay.
Data set [4] can be described thus: Metabolic stability in mouse liver S9 fraction assessed as compound remaining after 15 mins. Format: ADME, subcellular. Conditions: read-out: Activity. In short, it runs like this:
(§1)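 Compound exposed for 15 min to hepatic S9 fraction, human or mouse according to the line. Read-out is percent of parent compound remaining.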

The target of another data set is Albumin (Homo sapiens, UniProt P02768). Put plainly: Binding affinity to human serum albumin. Format: ADME. Conditions: isolated protein.
Data set [5] can be described thus: Metabolic stability in human liver S9 fraction assessed as compound remaining after 15 mins. Format: ADME, subcellular. The note with it: read-out: Activity. The gist of the method: as §1
Another data set has as its target Cytochrome P450 2C9 (Homo sapiens, UniProt P11712). Description: Inhibition of human recombinant CYP2C9. Format: ADME.
The next data set has as its target Cytochrome P450 2D6 (Homo sapiens, UniProt P10635). Description: Inhibition of human recombinant CYP2D6. Format: ADME.
The target of another data set is hERG (KCNH2) (Homo sapiens, UniProt Q12809). Description: Inhibition of human ERG at 10 uM.
Another data set has as its target Cytochrome P450 3A4 (Homo sapiens, UniProt P08684). Put plainly: Inhibition of human recombinant CYP3A4. Format: ADME.
In another data set the target is Cytochrome P450 2C19 (Homo sapiens, UniProt P33261). Description: Inhibition of human recombinant CYP2C19. Format: ADME.
Data set [6] concerns the target Cyclin-dependent kinase 5 (Homo sapiens) (UniProt Q00535). Put plainly: Inhibition of CDK5 at 10 uM.
Data set [7] deals with Glycogen synthase kinase-3 beta (Rattus norvegicus) (UniProt P18266). Put plainly: Inhibition of GSK3-beta assessed as tau phosphorylation.
The target in data set [8] is Voltage-gated inwardly rectifying potassium channel KCNH2 (Homo sapiens, UniProt Q12809). Description: Inhibition of human ERG.
Data set [9] addresses Cyclin-dependent kinase 2 (Homo sapiens) (UniProt P24941). Put plainly: Inhibition of CDK2 at 10 uM.
The target in data set [10] is Cyclin-dependent kinase 4 (Homo sapiens) (UniProt P11802). Put plainly: Inhibition of CDK4 at 10 uM.
Data set [11] addresses Cyclin-dependent kinase 9 (Homo sapiens) (UniProt P50750). Description: Inhibition of CDK9 at 10 uM.

pIC50: −log10 of the molar value. Values after ≈ are worked out from the molar mass of the structure shown.

Albumin, sequence (P02768 whole entry): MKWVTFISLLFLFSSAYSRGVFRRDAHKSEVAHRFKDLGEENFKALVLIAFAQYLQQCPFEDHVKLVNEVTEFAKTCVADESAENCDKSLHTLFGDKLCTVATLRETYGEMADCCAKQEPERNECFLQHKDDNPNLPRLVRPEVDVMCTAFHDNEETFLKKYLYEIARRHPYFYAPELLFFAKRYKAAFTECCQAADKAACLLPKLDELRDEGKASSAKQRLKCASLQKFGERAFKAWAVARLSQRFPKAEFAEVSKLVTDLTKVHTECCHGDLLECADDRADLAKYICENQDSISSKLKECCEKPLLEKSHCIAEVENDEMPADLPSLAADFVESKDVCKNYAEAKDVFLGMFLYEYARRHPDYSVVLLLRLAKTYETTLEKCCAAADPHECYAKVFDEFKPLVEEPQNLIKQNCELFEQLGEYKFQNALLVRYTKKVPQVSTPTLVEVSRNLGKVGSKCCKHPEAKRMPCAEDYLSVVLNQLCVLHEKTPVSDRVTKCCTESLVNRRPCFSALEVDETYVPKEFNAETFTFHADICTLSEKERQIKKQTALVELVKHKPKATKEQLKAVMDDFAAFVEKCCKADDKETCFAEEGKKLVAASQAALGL
Cytochrome P450 2D6, sequence (P10635 whole entry): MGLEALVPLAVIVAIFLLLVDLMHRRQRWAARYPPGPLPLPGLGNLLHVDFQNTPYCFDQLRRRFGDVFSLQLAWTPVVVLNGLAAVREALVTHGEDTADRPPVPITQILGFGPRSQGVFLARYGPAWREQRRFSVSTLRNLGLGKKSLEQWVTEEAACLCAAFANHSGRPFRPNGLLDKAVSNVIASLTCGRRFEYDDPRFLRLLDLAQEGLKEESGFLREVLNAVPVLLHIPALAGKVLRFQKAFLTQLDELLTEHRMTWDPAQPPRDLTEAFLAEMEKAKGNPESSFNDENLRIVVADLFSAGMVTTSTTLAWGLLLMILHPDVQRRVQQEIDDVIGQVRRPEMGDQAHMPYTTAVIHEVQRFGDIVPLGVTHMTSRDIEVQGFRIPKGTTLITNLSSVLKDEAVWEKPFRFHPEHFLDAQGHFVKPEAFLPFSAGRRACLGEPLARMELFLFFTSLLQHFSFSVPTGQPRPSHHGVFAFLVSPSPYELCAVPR
Cytochrome P450 3A4, sequence (P08684 whole entry): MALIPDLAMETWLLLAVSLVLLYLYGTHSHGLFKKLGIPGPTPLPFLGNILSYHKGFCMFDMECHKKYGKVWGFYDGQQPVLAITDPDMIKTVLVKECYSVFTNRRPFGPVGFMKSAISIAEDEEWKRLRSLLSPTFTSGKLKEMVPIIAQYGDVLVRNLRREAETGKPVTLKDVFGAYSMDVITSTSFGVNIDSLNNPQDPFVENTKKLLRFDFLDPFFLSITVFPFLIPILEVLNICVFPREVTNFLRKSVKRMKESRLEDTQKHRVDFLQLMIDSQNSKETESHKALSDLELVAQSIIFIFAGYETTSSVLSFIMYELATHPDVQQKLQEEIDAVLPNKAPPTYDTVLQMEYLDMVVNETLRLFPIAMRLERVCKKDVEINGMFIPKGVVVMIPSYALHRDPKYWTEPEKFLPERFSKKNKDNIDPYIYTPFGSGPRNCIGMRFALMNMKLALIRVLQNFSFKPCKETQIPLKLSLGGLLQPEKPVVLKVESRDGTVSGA
Cytochrome P450 2C9, sequence (P11712 whole entry): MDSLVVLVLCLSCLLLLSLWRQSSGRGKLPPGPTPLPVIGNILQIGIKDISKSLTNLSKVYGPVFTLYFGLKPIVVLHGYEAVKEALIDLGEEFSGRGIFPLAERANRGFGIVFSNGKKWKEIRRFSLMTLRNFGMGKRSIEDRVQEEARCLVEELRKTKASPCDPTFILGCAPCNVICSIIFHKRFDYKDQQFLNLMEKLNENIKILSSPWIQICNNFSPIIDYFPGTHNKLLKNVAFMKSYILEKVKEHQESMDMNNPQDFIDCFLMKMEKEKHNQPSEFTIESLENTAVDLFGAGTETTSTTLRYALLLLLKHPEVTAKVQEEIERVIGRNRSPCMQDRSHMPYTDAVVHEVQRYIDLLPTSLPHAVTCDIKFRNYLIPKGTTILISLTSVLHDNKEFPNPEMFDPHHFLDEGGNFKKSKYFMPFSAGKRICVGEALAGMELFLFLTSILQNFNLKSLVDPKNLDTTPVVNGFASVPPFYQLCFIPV
Cytochrome P450 2C19, sequence (P33261 whole entry): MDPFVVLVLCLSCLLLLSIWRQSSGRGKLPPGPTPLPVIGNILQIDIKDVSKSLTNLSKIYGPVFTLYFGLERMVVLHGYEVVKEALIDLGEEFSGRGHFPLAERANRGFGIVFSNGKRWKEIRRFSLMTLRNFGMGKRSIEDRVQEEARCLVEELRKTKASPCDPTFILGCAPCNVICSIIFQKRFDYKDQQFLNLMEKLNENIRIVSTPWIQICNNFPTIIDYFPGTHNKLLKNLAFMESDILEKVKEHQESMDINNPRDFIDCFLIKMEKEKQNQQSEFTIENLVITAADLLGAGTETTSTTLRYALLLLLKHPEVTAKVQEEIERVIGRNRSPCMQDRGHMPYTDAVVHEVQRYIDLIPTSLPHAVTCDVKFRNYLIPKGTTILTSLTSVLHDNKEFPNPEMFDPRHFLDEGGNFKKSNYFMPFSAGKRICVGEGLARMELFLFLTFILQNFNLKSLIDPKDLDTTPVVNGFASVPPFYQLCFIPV
hERG (KCNH2), sequence (Q12809 whole entry): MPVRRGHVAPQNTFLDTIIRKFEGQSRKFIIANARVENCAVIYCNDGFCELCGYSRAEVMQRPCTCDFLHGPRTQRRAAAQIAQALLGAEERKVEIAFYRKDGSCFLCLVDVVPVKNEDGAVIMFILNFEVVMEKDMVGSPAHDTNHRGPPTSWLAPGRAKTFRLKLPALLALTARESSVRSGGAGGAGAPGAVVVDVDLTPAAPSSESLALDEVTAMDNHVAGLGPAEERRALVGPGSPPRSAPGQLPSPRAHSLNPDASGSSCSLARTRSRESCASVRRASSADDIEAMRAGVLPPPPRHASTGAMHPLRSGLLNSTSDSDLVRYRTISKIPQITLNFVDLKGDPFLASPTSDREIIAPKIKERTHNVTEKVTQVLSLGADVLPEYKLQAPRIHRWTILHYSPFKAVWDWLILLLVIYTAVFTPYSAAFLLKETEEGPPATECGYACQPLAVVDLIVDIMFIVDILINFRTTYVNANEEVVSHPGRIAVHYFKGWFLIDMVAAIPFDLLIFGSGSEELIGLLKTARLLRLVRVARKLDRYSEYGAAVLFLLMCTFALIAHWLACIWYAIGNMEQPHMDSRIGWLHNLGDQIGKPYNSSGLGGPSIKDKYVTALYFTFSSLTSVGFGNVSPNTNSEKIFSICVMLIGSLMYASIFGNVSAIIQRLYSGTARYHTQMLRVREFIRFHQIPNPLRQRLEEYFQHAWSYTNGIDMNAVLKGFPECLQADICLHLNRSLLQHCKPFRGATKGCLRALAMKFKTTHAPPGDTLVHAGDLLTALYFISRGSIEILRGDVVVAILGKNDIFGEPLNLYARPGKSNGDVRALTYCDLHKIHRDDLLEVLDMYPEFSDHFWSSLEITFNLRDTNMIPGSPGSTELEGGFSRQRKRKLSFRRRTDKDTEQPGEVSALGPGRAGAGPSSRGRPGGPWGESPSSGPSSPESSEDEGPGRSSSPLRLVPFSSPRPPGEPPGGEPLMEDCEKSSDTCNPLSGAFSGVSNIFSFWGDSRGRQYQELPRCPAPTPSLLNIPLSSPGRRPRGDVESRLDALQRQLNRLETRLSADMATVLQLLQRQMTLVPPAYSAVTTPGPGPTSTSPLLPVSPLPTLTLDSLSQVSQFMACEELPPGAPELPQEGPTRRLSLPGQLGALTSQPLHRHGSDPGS
Cyclin-dependent kinase 4 (Homo sapiens), sequence (P11802 whole entry): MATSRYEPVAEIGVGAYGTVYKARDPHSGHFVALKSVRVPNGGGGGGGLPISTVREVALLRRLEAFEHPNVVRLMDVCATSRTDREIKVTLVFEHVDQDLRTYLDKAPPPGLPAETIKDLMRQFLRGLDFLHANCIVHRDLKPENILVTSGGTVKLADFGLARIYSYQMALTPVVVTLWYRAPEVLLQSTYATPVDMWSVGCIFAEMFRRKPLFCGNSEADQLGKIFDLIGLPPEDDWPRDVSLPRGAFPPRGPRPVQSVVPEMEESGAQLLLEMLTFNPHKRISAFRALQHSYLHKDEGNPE
Glycogen synthase kinase-3 beta (Rattus norvegicus), sequence (P18266 whole entry, looked up): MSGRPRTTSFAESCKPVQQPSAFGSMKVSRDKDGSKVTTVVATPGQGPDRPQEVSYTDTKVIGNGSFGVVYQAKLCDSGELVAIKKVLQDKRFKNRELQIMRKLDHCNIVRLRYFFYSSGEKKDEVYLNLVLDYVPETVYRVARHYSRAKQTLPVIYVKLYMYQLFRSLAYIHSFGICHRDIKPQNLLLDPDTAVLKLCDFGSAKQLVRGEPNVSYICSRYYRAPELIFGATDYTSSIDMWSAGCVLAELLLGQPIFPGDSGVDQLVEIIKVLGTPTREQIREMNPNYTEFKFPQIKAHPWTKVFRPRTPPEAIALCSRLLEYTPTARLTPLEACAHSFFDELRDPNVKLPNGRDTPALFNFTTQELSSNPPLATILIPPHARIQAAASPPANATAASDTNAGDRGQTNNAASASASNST
Cyclin-dependent kinase 9 (Homo sapiens), sequence (P50750 whole entry): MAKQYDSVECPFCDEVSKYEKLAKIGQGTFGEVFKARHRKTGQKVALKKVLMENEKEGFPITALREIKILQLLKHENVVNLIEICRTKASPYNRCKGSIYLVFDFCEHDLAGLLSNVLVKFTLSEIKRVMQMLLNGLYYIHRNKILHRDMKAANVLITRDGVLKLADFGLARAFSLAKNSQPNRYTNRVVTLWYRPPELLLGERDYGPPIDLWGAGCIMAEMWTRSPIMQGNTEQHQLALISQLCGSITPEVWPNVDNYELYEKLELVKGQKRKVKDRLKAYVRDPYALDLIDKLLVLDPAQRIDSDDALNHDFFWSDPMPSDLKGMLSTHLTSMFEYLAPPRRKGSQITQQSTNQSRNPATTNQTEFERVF

As usually defined, the solubility is the dissolved amount per volume that the medium holds. As a reminder, the logD is the decadic logarithm of the distribution of all forms, ionised or not, between an organic phase and buffer at a given pH. Lower therefore signals lower lipophilicity. Take `CC(C(=O)Nc1n[nH]c2cc(Cl)c(-c3ccccc3)cc12)N1CCCCC1` (centres undefined): in [1], the solubility is < 20 µg/mL. The same molecule yielded a logD in [2] of 3.53.
The like results for `O=C(CN1CCOCC1)Nc1n[nH]c2cc(Cl)c(-c3ccccc3)cc12` were, in that order, 28 µg/mL (≈ 75.5 µM) and 3.49.
In general, pIC50 refers to the negative decadic logarithm of the IC50, by convention in mol/L. Regarding `CCCC(=O)Nc1n[nH]c2cc(Cl)c(-c3ccc([N+](=O)[O-])cc3)cc12`, on Cytochrome P450 1A2, the pIC50 is 5.35.
Consider `CCCC(=O)Nc1n[nH]c2cc(Cl)c(-c3ccc(O)cc3)cc12`, for which the solubility in data set [1] was < 20 µg/mL. Further, the permeability in the data set with Caco-2 was found to be 8.02%. This molecule registered a logD in [2] of 3.9. For the same molecule, in data set [3], the negative logarithm of the IC50 (pIC50) is 7.10. The remaining at 0.25 h in data set [4] stood at 19%.
Turning to `CCCC(=O)Nc1n[nH]c2cc(-c3ccsc3)ccc12`, the negative-log IC50 (pIC50) at Cytochrome P450 1A2 was 5.72.
Turning to `CCC(=O)Nc1n[nH]c2cc(Cl)ccc12`, the solubility in [1] (read-out: solubility) came to 168 µg/mL (≈ 751 µM). The molecule also registered an Activity at Albumin of 92.8%. In [2], this molecule registered a logD of 2.2.
As to `CN1CCN(CCCNC(=O)Nc2n[nH]c3cc(Cl)c(-c4ccccc4)cc23)CC1`, the solubility in data set [1] is > 208 µg/mL. Further, the remaining at 0.25 h in [4] is 100%.
On to `CCCC(=O)Nc1n[nH]c2cc(Cl)c(-c3ccc(C)cc3)cc12`, for which the pIC50 on Cytochrome P450 1A2 is 5.76.
With `CCCC(=O)Nc1n[nH]c2cc(-c3ccccc3)ccc12`, the pIC50 on Cytochrome P450 1A2 was < 5.00; in data set [3], 6.41.
On to `CCCC(=O)Nc1n[nH]c2cc(Cl)c(-c3ccc(F)cc3)cc12`, for which the pIC50 on Cytochrome P450 1A2 is 6.08; in data set [3] it was 6.89.
As for `CCCC(=O)Nc1n[nH]c2c(F)c(F)ccc12`, the remaining at 0.25 h in data set [5] amounted to 98%; in data set [4] it was 93%. In [1], the concentration in solution (solubility) was 54 µg/mL (≈ 226 µM). Moreover, the permeability with Caco-2 was found to be 16.33%. The molecule further yielded a logD in data set [2] of 3.
As usually defined, the inhibition is the drop in the measured response relative to a control, in per cent. The low end stands for a response near the control, the high end for a response far below the control. `CCCC(=O)Nc1n[nH]c2cc(-c3ccc(O)cc3)c(Br)cc12`: the remaining at 0.25 h in [5] worked out at 91%; in data set [4], 10%. Further, in data set [1], the solubility was < 20 µg/mL. Moreover, the pIC50 at Cytochrome P450 2C9 was < 5.00; at Cytochrome P450 2D6, < 5.00; on Cytochrome P450 3A4 it was < 5.00; at Cytochrome P450 1A2, < 5.00; on Cytochrome P450 2C19 it was < 5.00; in data set [3], 7.15. On hERG (KCNH2), this molecule gave an inhibition at 10 µM of 7%. In addition, the Activity on Albumin is 99.3%. Besides, the logD in data set [2] was found to be 4.4.
For the molecule `CCCC(=O)Nc1n[nH]c2cc(Cl)c(Br)cc12`, the remaining at 0.25 h in [5] stood at 97%; in data set [4] it was 87%. The solubility in data set [1] was < 20 µg/mL. Further, the permeability with Caco-2 is 17.25%. In addition, at Cytochrome P450 1A2, the pIC50 is 6.26. Besides, the pH-dependent lipophilicity (logD) in data set [2] came to 4.4.
In the case of `CCCC(=O)Nc1n[nH]c2cc(-c3cc(F)cc(F)c3)ccc12`, the pIC50 was 4.86 on Cytochrome P450 1A2 and 5.57 in data set [3].
For `O=C(O)CCC(=O)Nc1n[nH]c2cc(Cl)ccc12`, the solubility in data set [1] (read-out: solubility) amounted to 716 µg/mL (≈ 2670 µM). Also, at Cytochrome P450 1A2, the pIC50 was < 4.30. Besides, the Activity at Albumin was < 90%. Moreover, in data set [2], the logD was < 1.
As for `CCCC(=O)Nc1n[nH]c2c(F)c(F)c(-c3ccccc3)cc12`, the remaining at 0.25 h in data set [5] was 86%; in data set [4] it was 56%. In [1], this molecule had a solubility of 4 µg/mL (≈ 12.7 µM). In data set [2], the logD turned out to be 2.4.
With `O=C(NCCCn1ccnc1)Nc1n[nH]c2cc(Cl)c(-c3ccccc3)cc12`, the solubility in data set [1] was < 20 µg/mL. Besides, the remaining at 0.25 h in data set [4] is 85%.
`CCCC(=O)Nc1n[nH]c2cc(Cl)c(-c3ccc(N)cc3)cc12`: the pIC50 at Cytochrome P450 1A2 was 6.01.
On to `CCCC(=O)Nc1n[nH]c2cc(Cl)c(-c3ccoc3)cc12`, for which the remaining at 0.25 h was 45% in data set [5] and 4% in [4]. For the same molecule, the solubility in data set [1] was < 20 µg/mL. The permeability with Caco-2 is 12.3%. For the same molecule, the pIC50 is > 6.40 on Cytochrome P450 1A2 and 7.52 in [3]. Moreover, the logD in data set [2] came out at 4.1.
As for `O=C(Nc1n[nH]c2cc(Cl)c(-c3ccccc3)cc12)N1CCCC1`, in data set [1], the solubility is < 20 µg/mL. The remaining at 0.25 h in data set [4] is 79%.
On to `CCCC(=O)Nc1n[nH]c2cc(-c3ccc(O)cc3)ccc12`, for which the remaining at 0.25 h in data set [5] was 58%; in [4] it was 4%. In data set [1], this molecule registered a solubility of 67 µg/mL (≈ 227 µM). Besides, the permeability in the data set with Caco-2 worked out at 15.25%. The pIC50 is < 4.30 on Cytochrome P450 1A2 and 4.66 in data set [3]. This molecule displayed an Activity on Albumin of 97.3%.
Consider `O=C(Nc1ccccc1)Nc1n[nH]c2cc(Cl)c(-c3ccccc3)cc12`, for which, in data set [1], the solubility is < 20 µg/mL. Besides, the inhibition is < 50% in data set [6], < 50% in data set [9], < 50% in [10] and 81% in data set [11]. In addition, the results for the pIC50 in [7] and in [8] were 6.57 and < 5.00, respectively. Further, the remaining at 0.25 h in [4] was determined as 92%.
As for `O=C(CN1CCOCC1)Nc1n[nH]c2cc(Cl)ccc12`, the solubility in data set [1] was < 20 µg/mL. In data set [2], this molecule had a logD of 3.1.
On to `CCCC(=O)Nc1n[nH]c2cc(Cl)c(-c3ccccc3)cc12`, for which the remaining at 0.25 h came to 91% in data set [5] and 40% in data set [4]. Moreover, in data set [1], the solubility is < 20 µg/mL. In addition, the pIC50 at Cytochrome P450 2C9 is < 5.00; at Cytochrome P450 2D6, < 5.00; on Cytochrome P450 3A4, < 5.00; at Cytochrome P450 1A2 it was > 6.40; on Cytochrome P450 2C19 it was < 5.00; in [3], 7.10. On hERG (KCNH2), this molecule gave an inhibition at 10 µM of 24%. Further, the permeability in the data set on Caco-2 stood at 3.9%. For the same molecule, the Activity at Albumin is given as 99.4%. The same molecule came in with a logD in data set [2] of 3.7.
As for `CCCC(=O)Nc1n[nH]c2cc(-c3cccnc3)ccc12`, the pIC50 at Cytochrome P450 1A2 is 5.92; in data set [3], 5.23.
`CCCC(=O)Nc1n[nH]c2cc(Cl)c(-c3ccc(OCc4ccccc4)cc3)cc12`: on Cytochrome P450 1A2, the pIC50 was < 5.00.
